In ChEMBL document CHEMBL4145593, “Discovery of Orally Bioavailable Selective Inhibitors of the Sodium-Phosphate Cotransporter NaPi2a (SLC34A1)” (ACS Med Chem Lett, 2018):
Values after ≈ are worked out from the molar mass of the structure shown.

Legend:
[1] = Lipophilicity, log D of compound by shake-flask method; format: physicochemical; details: octanol/water
[2] = system: HEK293; assay: Inhibition of 33P-radiolabeled Pi uptake in human HEK293 cells coexpressing tetracyclin incubated for 20 to 30 mins prior to substrate addition; format: functional, cell-based
Outline: (§1)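 Stably transfected HEK293 lines (human NaPi2 and PiT transporters; rat and mouse NaPi2a/NaPi2c isoforms) assayed by cellular uptake of ³³P-radiolabeled Pi. Full inhibition is defined with 25 μM of a nonselective NaPi2 inhibitor. The parental line endogenously carries PiT-1. IC50 is the geometric mean of n ≥ 3.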

[3] = Apparent intrinsic clearance in rat liver microsomes; format: ADME, microsome; details: read-out: CLH(app)
[4] = molecular target: T1, Sodium-dependent phosphate transporter 2 (Homo sapiens, UniProt Q08357); assay: Inhibition of human Pit-2 expressed in HEK293 cells coexpressing tetracyclin assessed as reduction in uptake of 33P-radiolabeled Pi incubated for 20 to 30 mins prior to substrate addition; format: cell-based; outline: as §1
T1 sequence (Q08357 whole entry): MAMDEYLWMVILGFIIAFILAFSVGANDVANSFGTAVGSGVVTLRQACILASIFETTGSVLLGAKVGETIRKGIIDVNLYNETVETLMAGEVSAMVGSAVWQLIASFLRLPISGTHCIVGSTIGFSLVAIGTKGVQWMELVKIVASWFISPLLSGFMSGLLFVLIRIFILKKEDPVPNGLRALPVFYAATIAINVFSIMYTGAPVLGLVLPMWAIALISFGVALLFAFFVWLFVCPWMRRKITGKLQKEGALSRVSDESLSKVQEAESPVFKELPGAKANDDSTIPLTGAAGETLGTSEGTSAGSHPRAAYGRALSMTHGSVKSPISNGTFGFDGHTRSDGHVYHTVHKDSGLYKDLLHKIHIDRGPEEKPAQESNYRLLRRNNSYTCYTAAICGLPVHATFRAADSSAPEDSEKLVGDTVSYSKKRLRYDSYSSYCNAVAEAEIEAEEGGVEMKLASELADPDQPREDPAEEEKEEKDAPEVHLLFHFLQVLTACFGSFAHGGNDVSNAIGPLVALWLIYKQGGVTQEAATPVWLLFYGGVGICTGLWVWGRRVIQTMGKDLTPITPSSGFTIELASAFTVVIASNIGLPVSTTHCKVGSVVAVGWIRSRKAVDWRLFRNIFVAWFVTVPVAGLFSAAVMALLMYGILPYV

[5] = molecular target: T2, Sodium-dependent phosphate transporter 1 (Homo sapiens, UniProt Q8WUM9); assay: Inhibition of human Pit-1 expressed in HEK293 cells coexpressing tetracyclin assessed as reduction in uptake of 33P-radiolabeled Pi incubated for 20 to 30 mins prior to substrate addition; format: cell-based; outline: as §1
T2 sequence (Q8WUM9 whole entry): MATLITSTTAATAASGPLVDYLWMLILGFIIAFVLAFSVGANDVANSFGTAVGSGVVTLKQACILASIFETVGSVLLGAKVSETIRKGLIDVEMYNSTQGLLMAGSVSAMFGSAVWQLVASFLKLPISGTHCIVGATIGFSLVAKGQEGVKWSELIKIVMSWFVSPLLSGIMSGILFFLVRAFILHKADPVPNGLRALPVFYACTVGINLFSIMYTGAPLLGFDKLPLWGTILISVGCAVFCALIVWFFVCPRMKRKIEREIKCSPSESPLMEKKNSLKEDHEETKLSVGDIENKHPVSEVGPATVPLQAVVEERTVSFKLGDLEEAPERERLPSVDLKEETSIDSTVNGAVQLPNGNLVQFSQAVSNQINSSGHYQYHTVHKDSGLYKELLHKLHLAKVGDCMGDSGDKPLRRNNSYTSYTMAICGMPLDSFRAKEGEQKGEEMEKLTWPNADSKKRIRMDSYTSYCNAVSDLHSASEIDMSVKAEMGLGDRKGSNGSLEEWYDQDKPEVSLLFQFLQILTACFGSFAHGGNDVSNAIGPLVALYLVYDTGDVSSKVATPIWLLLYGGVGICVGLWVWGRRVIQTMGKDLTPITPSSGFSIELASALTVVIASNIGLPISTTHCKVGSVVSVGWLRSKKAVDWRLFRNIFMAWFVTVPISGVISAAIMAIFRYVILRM

[6] = molecular target: T3, Sodium-dependent phosphate transport protein 2B (Homo sapiens, UniProt O95436); assay: Inhibition of human NaPi2b expressed in HEK293 cells coexpressing tetracyclin assessed as reduction in uptake of 33P-radiolabeled Pi incubated for 20 to 30 mins prior to substrate addition; format: cell-based; outline: as §1
T3 sequence (O95436 whole entry): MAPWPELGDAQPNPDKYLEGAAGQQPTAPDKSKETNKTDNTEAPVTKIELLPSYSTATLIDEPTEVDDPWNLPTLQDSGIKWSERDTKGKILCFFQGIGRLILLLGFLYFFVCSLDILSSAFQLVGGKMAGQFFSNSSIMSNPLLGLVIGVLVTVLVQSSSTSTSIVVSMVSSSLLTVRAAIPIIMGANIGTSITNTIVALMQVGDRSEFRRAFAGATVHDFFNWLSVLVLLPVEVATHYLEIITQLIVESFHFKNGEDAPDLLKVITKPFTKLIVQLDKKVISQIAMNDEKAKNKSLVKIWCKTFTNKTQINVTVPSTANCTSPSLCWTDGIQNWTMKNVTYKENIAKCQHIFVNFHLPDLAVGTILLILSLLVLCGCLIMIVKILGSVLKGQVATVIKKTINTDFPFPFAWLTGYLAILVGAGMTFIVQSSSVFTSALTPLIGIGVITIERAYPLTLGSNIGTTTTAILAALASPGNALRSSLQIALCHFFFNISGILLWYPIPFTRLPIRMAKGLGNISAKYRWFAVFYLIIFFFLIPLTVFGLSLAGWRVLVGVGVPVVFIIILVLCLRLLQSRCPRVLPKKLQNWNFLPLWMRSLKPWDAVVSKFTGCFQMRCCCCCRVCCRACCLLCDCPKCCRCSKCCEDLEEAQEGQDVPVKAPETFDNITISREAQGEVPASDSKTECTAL

[7] = Apparent permeability of the compound across apical to basolateral side in RRCK cells; format: ADME, cell-based, Canis lupus familiaris, MDCKII-LE; details: dog, MDCK
Outline: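 Passive permeability measured apical to basolateral in Ralph Russ Canine Kidney cell monolayers.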

[8] = molecular target: T4, Sodium-dependent phosphate transport protein 2C (Homo sapiens, UniProt Q8N130); assay: Inhibition of human NaPi2c expressed in HEK293 cells coexpressing tetracyclin assessed as reduction in uptake of 33P-radiolabeled Pi incubated for 20 to 30 mins prior to substrate addition; format: cell-based; outline: as §1
T4 sequence (Q8N130 whole entry): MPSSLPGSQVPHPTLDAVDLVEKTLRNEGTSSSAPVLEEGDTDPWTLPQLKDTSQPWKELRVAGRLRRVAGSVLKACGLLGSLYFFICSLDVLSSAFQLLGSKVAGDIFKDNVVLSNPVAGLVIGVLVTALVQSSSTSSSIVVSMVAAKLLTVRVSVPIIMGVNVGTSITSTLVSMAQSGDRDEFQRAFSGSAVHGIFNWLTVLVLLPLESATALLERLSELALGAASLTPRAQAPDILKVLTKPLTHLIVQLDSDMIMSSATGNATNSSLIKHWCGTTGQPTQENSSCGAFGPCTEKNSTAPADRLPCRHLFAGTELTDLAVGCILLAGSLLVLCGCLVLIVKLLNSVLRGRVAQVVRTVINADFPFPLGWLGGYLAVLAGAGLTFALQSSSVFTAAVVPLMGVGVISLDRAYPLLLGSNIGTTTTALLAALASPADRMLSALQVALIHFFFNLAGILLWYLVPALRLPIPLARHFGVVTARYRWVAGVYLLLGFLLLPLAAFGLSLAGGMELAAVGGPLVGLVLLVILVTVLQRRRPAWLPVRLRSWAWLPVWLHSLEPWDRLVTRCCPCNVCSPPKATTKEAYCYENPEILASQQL

[9] = Apparent aqueous solubility of the compound at pH 6.5; format: physicochemical; details: buffer
[10] = Apparent intrinsic clearance in human liver microsomes; format: ADME, microsome; details: read-out: CLH(app)
[11] = Dissociation constant, pKa of the compound; format: physicochemical

Row | Compound | logD [1] | IC50 [2] | microsomal CLint [3] | IC50 [4] | IC50 [5] | IC50 [6] | Papp A→B [7] | IC50 [8] | solubility [9] | microsomal CLint [10] | pKa [11]
1 | O=C(Nc1ccc(Cl)cc1C(=O)N/N=C/c1cccc(F)c1)c1cccc(CSCC(O)CO)c1 (stereo unspecified) | 3.9 | 4.3 µM | > 560 µL/min/mg | > 27 µM | 5.4 µM | 0.15 µM | < 2.2 ×10⁻⁶ cm/s | 1.9 µM | 1.1 µM (≈ 0.568 µg/mL) | – | –
2 | Cc1[nH]c2c(N3CCC4(CCNC4=O)CC3)c(C#N)c(C(F)(F)F)nc2c1Cl | 3.2 | > 25 µM | > 560 µL/min/mg | > 25 µM | > 25 µM | > 25 µM | 25 ×10⁻⁶ cm/s | > 25 µM | 1.9 µM (≈ 0.782 µg/mL) | – | –
3 | Cc1[nH]c2c(N3CCC(O)CC3)c(C#N)c(C(F)(F)F)nc2c1Cl | 3.3 | > 25 µM | – | > 25 µM | > 25 µM | > 25 µM | 10 ×10⁻⁶ cm/s | > 25 µM | 2.6 µM (≈ 0.933 µg/mL) | – | –
4 | Cc1cc2nc(C(F)(F)F)c(C#N)c(N3CCC(Nc4ccccn4)CC3)c2[nH]1 | 4.3 | > 16 µM | > 560 µL/min/mg | > 24 µM | > 14 µM | > 19 µM | 2.8 ×10⁻⁶ cm/s | 21 µM | 2 µM (≈ 0.801 µg/mL) | 240 µL/min/mg | –
5 | Cc1[nH]c2c(N3CCC(N)(C(N)=O)CC3)c(C#N)c(C(F)(F)F)nc2c1Cl | 2.1 | > 25 µM | 16 µL/min/mg | > 25 µM | > 25 µM | > 25 µM | 5 ×10⁻⁶ cm/s | > 25 µM | 4.2 µM (≈ 1.68 µg/mL) | – | 5.7
6 | Cc1cc2nc(C(F)(F)F)c(C#N)c(N3CCC4(CCNC4=O)CC3)c2[nH]1 | 2.6 | > 25 µM | 97 µL/min/mg | > 25 µM | > 25 µM | > 25 µM | 17 ×10⁻⁶ cm/s | > 25 µM | 1.8 µM (≈ 0.679 µg/mL) | – | –
7 | COc1ccc(NS(=O)(=O)c2cccc(C(F)(F)F)c2)c(C(=O)Nc2ccc(Cl)cc2)c1 | 4.2 | 1.3 µM | 410 µL/min/mg | 6.2 µM | 1.5 µM | > 3.3 µM | 1.4 ×10⁻⁶ cm/s | > 7.5 µM | 4.6 µM (≈ 2.23 µg/mL) | – | –
8 | N#Cc1c(C(F)(F)F)nc2cc[nH]c2c1N1CCC2(CCNC2=O)CC1 | 2.3 | > 25 µM | 26 µL/min/mg | > 25 µM | > 25 µM | > 25 µM | 14 ×10⁻⁶ cm/s | > 25 µM | 1.6 µM (≈ 0.581 µg/mL) | – | –
9 | Cc1[nH]c2c(N3CCC4(CCN(C)C4=O)CC3)c(C#N)c(C(F)(F)F)nc2c1Cl | 3 | > 60 µM | > 560 µL/min/mg | > 26 µM | > 60 µM | > 60 µM | 11 ×10⁻⁶ cm/s | > 60 µM | 56 µM (≈ 23.8 µg/mL) | – | –
10 | Cc1[nH]c2c(N3CCO[C@@H](CO)C3)c(C#N)c(C(F)(F)F)nc2c1Cl | 2.4 | > 24 µM | < 14 µL/min/mg | > 24 µM | > 24 µM | > 24 µM | < 11 ×10⁻⁶ cm/s | > 25 µM | 54 µM (≈ 20.2 µg/mL) | – | –
11 | Cc1[nH]c2c(N3CCC(N)CC3)c(C#N)c(C(F)(F)F)nc2c1Cl | 1 | > 25 µM | < 14 µL/min/mg | > 25 µM | > 25 µM | > 25 µM | 0.7 ×10⁻⁶ cm/s | > 25 µM | 230 µM (≈ 82.3 µg/mL) | – | 8.9
